Test results published in ChEMBL document CHEMBL3244382, “Structural requirements for antileukemic activity among the naturally occurring and semisynthetic maytansinoids” (J Med Chem, 1978).
Values after ≈ are worked out from the molar mass of the structure shown. Active and inactive are the calls of the source.

What was measured:
[1] = tested on: P388; assay: Antitumor activity against mouse P388 cells allografted in PS mouse assessed as median survival time at 200 ug/kg relative to control; format: functional
Outline: (§1)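 P388 leukemia (PS) in mice, six mice started per dose group. Read-out is T/C: median survival time of the treated group divided by that of the untreated control group, expressed as a percent. The NIH protocol counts a compound as active when T/C > 125%.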

[2] = tested on: Mus musculus; assay: Toxicity in PS mouse allografted with mouse P388 cells assessed as change in body weight at 50 ug/kg relative to control; format: organism-based; details: in vivo, 0.05 mg/kg
Outline: (§2)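 P388 (PS) leukemia in mice, 6 mice per dose group. Weight change is the difference in grams between treated and control animals. Survivors are recorded on toxicity day, normally 4 days after the first injection.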

[3] = tested on: Mus musculus; assay: Toxicity in PS mouse allografted with mouse P388 cells assessed as survival at 1.6 ug/kg after 4 days; format: organism-based; details: in vivo, 0.0016 mg/kg, 96 h
Outline: (§3)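 PS (P388) leukemic mice, six started per dose group. Toxicity scored as survivors on the toxicity day over the number of mice started. The toxicity day is normally 4 days after the first injection.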

[4] = tested on: Mus musculus; assay: Toxicity in PS mouse allografted with mouse P388 cells assessed as change in body weight at 6.2 ug/kg relative to control; format: organism-based; details: in vivo, 0.0062 mg/kg; outline: as §2
[5] = tested on: Mus musculus; assay: Toxicity in PS mouse allografted with mouse P388 cells assessed as survival at 6.2 ug/kg after 4 days; format: organism-based; details: in vivo, 0.0062 mg/kg, 96 h; outline: as §3
[6] = tested on: P388; assay: Antitumor activity against mouse P388 cells allografted in PS mouse assessed as median survival time at 3.1 ug/kg relative to control; format: functional; outline: as §1
[7] = tested on: Paracentrotus lividus; assay: Antimitotic activity against sea urchin eggs assessed as drug level causing inhibition of mitosis; format: functional; details: Egg
[8] = tested on: Mus musculus; assay: Toxicity in PS mouse allografted with mouse P388 cells assessed as change in body weight at 12.5 ug/kg relative to control; format: organism-based; details: in vivo, 0.0125 mg/kg; outline: as §2
[9] = target: Tubulin (Homo sapiens) (UniProt P68371+Q9H4B7+P0DPH7+P68366+Q13509+Q71U36+P04350+Q3ZCM7+P07437+P68363+Q9BQE3+Q6PEY2+Q13885+Q9BVA1+Q9BUF5); assay: Inhibition of brain tubulin polymerization (unknown origin) at 37 degC by spectrophotometry
[10] = tested on: Mus musculus; assay: Toxicity in PS mouse allografted with mouse P388 cells assessed as change in body weight at 1.6 ug/kg relative to control; format: organism-based; details: in vivo, 0.0016 mg/kg; outline: as §2
[11] = tested on: KB; assay: Cytotoxicity against human KB cells; format: functional; details: read-out: ED50 (the source's name)
[12] = tested on: Mus musculus; assay: Toxicity in PS mouse allografted with mouse P388 cells assessed as survival at 3.1 ug/kg after 4 days; format: organism-based; details: in vivo, 0.0031 mg/kg, 96 h; outline: as §3
[13] = tested on: Mus musculus; assay: Toxicity in PS mouse allografted with mouse P388 cells assessed as survival at 12.5 ug/kg after 4 days; format: organism-based; details: in vivo, 0.0125 mg/kg, 96 h; outline: as §3
[14] = tested on: Mus musculus; assay: Toxicity in PS mouse allografted with mouse P388 cells assessed as survival at 50 ug/kg after 4 days; format: organism-based; details: in vivo, 0.05 mg/kg, 96 h; outline: as §3
[15] = tested on: P388; assay: Antitumor activity against mouse P388 cells allografted in PS mouse assessed as median survival time at 400 ug/kg relative to control; format: functional; outline: as §1
[16] = tested on: P388; assay: Antitumor activity against mouse P388 cells allografted in PS mouse assessed as median survival time at 6.2 ug/kg relative to control; format: functional; outline: as §1
[17] = tested on: P388; assay: Antitumor activity against mouse P388 cells allografted in PS mouse assessed as median survival time at 50 ug/kg relative to control; format: functional; outline: as §1
[18] = tested on: Mus musculus; assay: Toxicity in PS mouse allografted with mouse P388 cells assessed as survival at 25 ug/kg after 4 days; format: organism-based; details: in vivo, 0.025 mg/kg, 96 h; outline: as §3
[19] = tested on: Mus musculus; assay: Toxicity in PS mouse allografted with mouse P388 cells assessed as survival at 400 ug/kg after 4 days; format: organism-based; details: in vivo, 0.4 mg/kg, 96 h; outline: as §3
[20] = tested on: Mus musculus; assay: Toxicity in PS mouse allografted with mouse P388 cells assessed as change in body weight at 25 ug/kg relative to control; format: organism-based; details: in vivo, 0.025 mg/kg; outline: as §2
[21] = tested on: Mus musculus; assay: Toxicity in PS mouse allografted with mouse P388 cells assessed as change in body weight at 200 ug/kg relative to control; format: organism-based; details: in vivo, 0.2 mg/kg; outline: as §2
[22] = tested on: Mus musculus; assay: Toxicity in PS mouse allografted with mouse P388 cells assessed as survival at 100 ug/kg after 4 days; format: organism-based; details: in vivo, 0.1 mg/kg, 96 h; outline: as §3
[23] = tested on: Mus musculus; assay: Toxicity in PS mouse allografted with mouse P388 cells assessed as change in body weight at 400 ug/kg relative to control; format: organism-based; details: in vivo, 0.4 mg/kg; outline: as §2
[24] = tested on: Mus musculus; assay: Toxicity in PS mouse allografted with mouse P388 cells assessed as survival at 200 ug/kg after 4 days; format: organism-based; details: in vivo, 0.2 mg/kg, 96 h; outline: as §3
[25] = tested on: P388; assay: Antitumor activity against mouse P388 cells allografted in PS mouse assessed as median survival time at 12.5 ug/kg relative to control; format: functional; outline: as §1
[26] = tested on: P388; assay: Antitumor activity against mouse P388 cells allografted in PS mouse assessed as median survival time at 1.6 ug/kg relative to control; format: functional; outline: as §1
[27] = tested on: P388; assay: Antitumor activity against mouse P388 cells allografted in PS mouse assessed as median survival time at 25 ug/kg relative to control; format: functional; outline: as §1
[28] = tested on: Mus musculus; assay: Toxicity in PS mouse allografted with mouse P388 cells assessed as change in body weight at 3.1 ug/kg relative to control; format: organism-based; details: in vivo, 0.0031 mg/kg; outline: as §2
[29] = tested on: Mus musculus; assay: Toxicity in PS mouse allografted with mouse P388 cells assessed as change in body weight at 100 ug/kg relative to control; format: organism-based; details: in vivo, 0.1 mg/kg; outline: as §2
[30] = tested on: P388; assay: Antitumor activity against mouse P388 cells allografted in PS mouse assessed as median survival time at 100 ug/kg relative to control; format: functional; outline: as §1

SMILES | T/C [1] | Activity [2] | Activity [4] | Activity [5] | T/C [6] | Activity [7] | Activity [8] | inhibition [9] | EC50 [11] | Activity [12] | Activity [13] | Activity [14] | T/C [15] | T/C [16] | T/C [17] | Activity [18] | Activity [19] | Activity [20] | Activity [21] | Activity [22] | also measured
CCCS[C@]12C[C@H](OC(=O)N1)[C@@H](C)[C@@H]1O[C@@]1(C)[C@@H](OC(=O)[C@H](C)N(C)C(=O)C(C)C)CC(=O)N(C)c1cc(cc(OC)c1Cl)C/C(C)=C/C=C/[C@H]2OC | 151% | 0.4 g | -0.1 g | Non-toxic | 97% | 1 ×10⁻⁸ mol/L | 0.6 g | Active | 0.31 ng/mL (≈ 0.398 nM) | Non-toxic | Non-toxic | Non-toxic | 151% | <80% | 118% | Non-toxic | Non-toxic | 0.7 g | -2.4 g | Non-toxic | Activity [3]: Non-toxic; Activity [10]: 0.8 g; Activity [23]: 0.6 g; Activity [24]: Non-toxic; T/C [25]: 95%; T/C [26]: 100%; T/C [27]: 101%; Activity [28]: 0.6 g; Activity [29]: -1.6 g; T/C [30]: 127%
COc1cc2cc(c1Cl)N(C)C(=O)C[C@H](OC(=O)[C@H](C)N(C)C(=O)C(C)C)[C@]1(C)O[C@H]1[C@H](C)[C@@H]1C[C@@](OC)(NC(=O)O1)[C@H](OC)/C=C/C=C(\C)C2 | 100% | -2 g | -0.6 g | Non-toxic | 99% | 1 ×10⁻⁸ mol/L | -2.1 g | Active | 0.16 ng/mL (≈ 0.218 nM) | Non-toxic | Non-toxic | Non-toxic | 136% | 100% | 99% | Non-toxic | Non-toxic | -0.5 g | -0.9 g | Non-toxic | Activity [3]: Non-toxic; Activity [10]: -1.8 g; Activity [23]: -3 g; Activity [24]: Non-toxic; T/C [25]: 99%; T/C [26]: 101%; T/C [27]: 96%; Activity [28]: -1.1 g; Activity [29]: -1 g; T/C [30]: 99%
CCO[C@]12C[C@H](OC(=O)N1)[C@@H](C)[C@@H]1O[C@@]1(C)[C@@H](OC(=O)[C@H](C)N(C)C(C)=O)CC(=O)N(C)c1cc(cc(OC)c1Cl)C/C(C)=C/C=C/[C@H]2OC | 98% | -0.8 g | -1.3 g | Non-toxic | 99% | 1 ×10⁻⁷ mol/L | -0.3 g | Active | 11 ng/mL (≈ 15.3 nM) | Non-toxic | Non-toxic | Non-toxic | 100% | 99% | 98% | Non-toxic | Non-toxic | -0.3 g | 0.3 g | Non-toxic | Activity [3]: Non-toxic; Activity [10]: -0.1 g; Activity [23]: -0.6 g; Activity [24]: Non-toxic; T/C [25]: 101%; T/C [26]: 99%; T/C [27]: 116%; Activity [28]: -0.7 g; Activity [29]: -2 g; T/C [30]: 105%
COc1cc2cc(c1Cl)N(C)C(=O)CC(O)C1(C)OC1C(C)C1CC(O)(NC(=O)O1)C(OC)/C=C/C=C(\C)C2 (configuration not stated) [MAYTANSINOL] | 112% | -0.4 g | 0.5 g | Non-toxic | 102% | 1 ×10⁻⁵ mol/L | 1.5 g | Active | 190 ng/mL (≈ 336 nM) | Non-toxic | Non-toxic | Non-toxic | 102% | 102% | 112% | Non-toxic | Non-toxic | 0.5 g | -1.8 g | Non-toxic | Activity [23]: -2.6 g; Activity [24]: Non-toxic; T/C [25]: 102%; T/C [27]: 94%; Activity [28]: 0.9 g; Activity [29]: 1.2 g; T/C [30]: 105%
